Legend:
[1] = molecular target: T1, Acyl-CoA desaturase 1 (Rattus norvegicus, UniProt P07308); assay: Inhibition of rat liver SCD1 using [3H]-stearoylCoA
T1 sequence (P07308 whole entry): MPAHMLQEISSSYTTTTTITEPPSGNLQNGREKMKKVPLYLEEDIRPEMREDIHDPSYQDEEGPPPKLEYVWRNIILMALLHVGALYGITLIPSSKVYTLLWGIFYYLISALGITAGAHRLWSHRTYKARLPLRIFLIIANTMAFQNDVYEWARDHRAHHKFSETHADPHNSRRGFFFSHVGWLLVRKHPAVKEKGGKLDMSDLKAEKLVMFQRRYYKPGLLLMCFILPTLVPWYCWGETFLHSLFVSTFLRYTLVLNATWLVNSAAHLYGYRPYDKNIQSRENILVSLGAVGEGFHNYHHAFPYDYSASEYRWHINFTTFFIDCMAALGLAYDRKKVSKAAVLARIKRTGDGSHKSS

[2] = Volume of distribution at steady state in rat; format: ADME, organism-based; details: in vivo, read-out: Vdss
[3] = Intrinsic clearance in human liver microsomes assessed per mg of protein; format: ADME, Microsome
[4] = Clearance in rat; format: ADME, organism-based; details: in vivo
[5] = molecular target: T2, Stearoyl-CoA desaturase (Homo sapiens, UniProt O00767); assay: Inhibition of human SCD1
T2 sequence (O00767 whole entry): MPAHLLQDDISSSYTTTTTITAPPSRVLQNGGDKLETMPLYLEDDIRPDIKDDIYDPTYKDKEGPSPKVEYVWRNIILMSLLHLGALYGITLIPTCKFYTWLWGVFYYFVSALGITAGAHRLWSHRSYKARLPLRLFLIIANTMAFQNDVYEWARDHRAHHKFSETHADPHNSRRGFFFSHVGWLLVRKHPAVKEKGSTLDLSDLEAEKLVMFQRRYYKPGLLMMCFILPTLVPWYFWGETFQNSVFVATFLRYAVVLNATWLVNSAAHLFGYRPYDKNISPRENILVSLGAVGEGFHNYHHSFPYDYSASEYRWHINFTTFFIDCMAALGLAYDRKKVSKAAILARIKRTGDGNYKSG
How it was run: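 Orthogonal assay using tritiated stearoylCoA substrate and human liver microsomes as enzyme source; IC₅₀ determined.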

[6] = molecular target: CYP2D6 (Homo sapiens, UniProt P10635); assay: Inhibition of CYP2D6 at 3 uM; format: ADME
How it was run: (§1)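 Percent inhibition of each CYP isoform (1A2, 2C9, 2D6, 3A4) measured at […] test concentration.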

[7] = molecular target: T1, Acyl-CoA desaturase 1; assay: Inhibition of rat liver SCD1 assessed as formation of deuterated oleoylCoA by HTMS assay
How it was run: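 Rat liver microsomes as enzyme source. RapidFire high-throughput mass spectrometry quantitates deuterated oleoylCoA formed from deuterated stearoylCoA substrate.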

[8] = molecular target: CYP2C9 (Homo sapiens, UniProt P11712); assay: Inhibition of CYP2C9 at 3 uM; format: ADME; how it was run: as §1
[9] = Apparent permeability of the compound by PAMPA; format: ADME
[10] = Intrinsic clearance in rat liver microsomes assessed per mg of protein; format: ADME, Microsome
[11] = molecular target: CYP3A4 (Homo sapiens, UniProt P08684); assay: Inhibition of CYP3A4 at 3 uM; format: ADME; how it was run: as §1
[12] = molecular target: hERG (Homo sapiens, UniProt Q12809); assay: Displacement of [3H]-dofetilide from human ERG at 10 uM; details: probe [3H]-dofetilide
How it was run: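 Dofetilide binding assay; percent inhibition measured at […] test concentration.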

[13] = molecular target: T3, CYP1A2 (Homo sapiens, UniProt P05177); assay: Inhibition of CYP1A2 at 3 uM; format: ADME; how it was run: as §1
T3 sequence (P05177 whole entry): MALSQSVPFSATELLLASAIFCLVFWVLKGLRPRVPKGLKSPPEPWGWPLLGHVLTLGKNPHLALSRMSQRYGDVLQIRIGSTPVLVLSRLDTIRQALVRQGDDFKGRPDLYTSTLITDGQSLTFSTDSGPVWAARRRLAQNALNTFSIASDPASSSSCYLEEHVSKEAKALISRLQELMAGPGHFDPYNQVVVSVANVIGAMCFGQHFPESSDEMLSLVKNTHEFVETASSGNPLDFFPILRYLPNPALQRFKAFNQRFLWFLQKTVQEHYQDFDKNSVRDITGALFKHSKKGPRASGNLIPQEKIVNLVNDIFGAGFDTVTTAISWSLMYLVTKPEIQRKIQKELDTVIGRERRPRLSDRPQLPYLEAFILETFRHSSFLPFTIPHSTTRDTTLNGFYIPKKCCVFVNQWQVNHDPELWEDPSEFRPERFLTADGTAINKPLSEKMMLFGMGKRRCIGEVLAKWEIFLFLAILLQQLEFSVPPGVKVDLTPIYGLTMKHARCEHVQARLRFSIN

[14] = Half life in po dosed in rat; format: ADME, organism-based; details: in vivo
[15] = Oral bioavailability in rat; format: ADME, organism-based; details: in vivo
[16] = system: Rattus norvegicus; assay: Reduction of desaturation index in low essential fatty acid diet model of Sprague-Dawley rat plasma at 30 mg/kg, po after 3 hrs; format: functional; set-up: scale not given: the % may be the effect or the level left
How it was run: (§2)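 Sprague–Dawley rats, n = 8 per dose group, fasted 20 h, then fed low essential fatty acid (LEFA) diet for 24 h. Next day dosed po in 0.5% methylcellulose vehicle. Plasma taken 3 h post dose. Stearic and oleic acid extracted from plasma and quantitated by LC/MS. DI = total oleic:stearic acid ratio; % reduction relative to vehicle group.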

[17] = molecular target: T4, Cytochrome P450 1A2 (Homo sapiens, UniProt P05177); assay: Inhibition of CYP1A2; format: ADME
T4 sequence (P05177 whole entry): T3 sequence (P05177 whole entry)

[18] = system: Plasma; assay: Free plasma concentration in Sprague-Dawley rat plasma at 30 mg/kg, po; format: ADME, organism-based; set-up: dose 30 mg/kg, route oral; details: in vivo
[19] = Genotoxicity in Salmonella Typhimurium by Ames test; format: toxicity; details: salmonella enterica subsp. enterica serovar typhimurium
[20] = molecular target: Cytochrome P450 2D6 (Homo sapiens, UniProt P10635); assay: Inhibition of CYP2D6; format: ADME
[21] = system: Rattus norvegicus; assay: Toxicity in low essential fatty acid diet model of Sprague-Dawley rat ocular tissue assessed as red eye formation at 1 to 30 mg/kg, po after 27 hrs; format: organism-based; set-up: dose 1-30 mg/kg, route oral; details: in vivo
How it was run: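 LEFA-diet Sprague–Dawley rats (n = 8/group) dosed po in 0.5% methylcellulose with plasma sampled at 3 h. Animals then held for observation. Ocular tissues (red eyes) assessed at 27 h post-dose.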

[22] = molecular target: Cytochrome P450 3A4 (Homo sapiens, UniProt P08684); assay: Inhibition of CYP3A4; format: ADME
[23] = system: Rattus norvegicus; assay: Reduction of desaturation index in low essential fatty acid diet model of Sprague-Dawley rat plasma at 10 mg/kg, po after 3 hrs; format: functional; set-up: scale not given: the % may be the effect or the level left; how it was run: as §2
[24] = system: Plasma; assay: Drug level in Sprague-Dawley rat plasma at 30 mg/kg, po; format: ADME, organism-based; set-up: dose 30 mg/kg, route oral; details: in vivo
How it was run: (§3)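 Sprague–Dawley rats, n = 8 per dose group, fasted 20 h, then LEFA diet 24 h. Next day given po doses of 1, 10 or 30 mg/kg in 0.5% methylcellulose. Total drug concentration measured in plasma sampled 3 h post dose.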

[25] = molecular target: Cytochrome P450 2C9 (Homo sapiens, UniProt P11712); assay: Inhibition of CYP2C9; format: ADME
[26] = system: Rattus norvegicus; assay: Reduction of desaturation index in low essential fatty acid diet model of Sprague-Dawley rat plasma at 1 mg/kg, po after 3 hrs; format: functional; set-up: scale not given: the % may be the effect or the level left; how it was run: as §2
[27] = system: Plasma; assay: Drug level in Sprague-Dawley rat plasma at 1 mg/kg, po; format: ADME, organism-based; set-up: dose 1 mg/kg, route oral; details: in vivo; how it was run: as §3
[28] = molecular target: Cytochrome P450 2C19 (Homo sapiens, UniProt P33261); assay: Inhibition of CYP2C19; format: ADME
[29] = system: Plasma; assay: Drug level in Sprague-Dawley rat plasma at 10 mg/kg, po; format: ADME, organism-based; set-up: dose 10 mg/kg, route oral; details: in vivo; how it was run: as §3
[30] = system: Rattus norvegicus; assay: Reduction of desaturation index in po dosed low essential fatty acid diet model of Sprague-Dawley rat plasma after 3 hrs; format: functional, organism-based; how it was run: as §2
[31] = system: Plasma; assay: Free plasma concentration in Sprague-Dawley rat plasma at 10 mg/kg, po; format: ADME, organism-based; set-up: dose 10 mg/kg, route oral; details: in vivo
[32] = system: Plasma; assay: Free plasma concentration in Sprague-Dawley rat plasma at 1 mg/kg, po; format: ADME, organism-based; set-up: dose 1 mg/kg, route oral; details: in vivo
[33] = molecular target: Voltage-gated inwardly rectifying potassium channel KCNH2 (Homo sapiens, UniProt Q12809); assay: Inhibition of human ERG by patch clamp assay
Chain of Voltage-gated inwardly rectifying potassium channel KCNH2 (Q12809 whole entry): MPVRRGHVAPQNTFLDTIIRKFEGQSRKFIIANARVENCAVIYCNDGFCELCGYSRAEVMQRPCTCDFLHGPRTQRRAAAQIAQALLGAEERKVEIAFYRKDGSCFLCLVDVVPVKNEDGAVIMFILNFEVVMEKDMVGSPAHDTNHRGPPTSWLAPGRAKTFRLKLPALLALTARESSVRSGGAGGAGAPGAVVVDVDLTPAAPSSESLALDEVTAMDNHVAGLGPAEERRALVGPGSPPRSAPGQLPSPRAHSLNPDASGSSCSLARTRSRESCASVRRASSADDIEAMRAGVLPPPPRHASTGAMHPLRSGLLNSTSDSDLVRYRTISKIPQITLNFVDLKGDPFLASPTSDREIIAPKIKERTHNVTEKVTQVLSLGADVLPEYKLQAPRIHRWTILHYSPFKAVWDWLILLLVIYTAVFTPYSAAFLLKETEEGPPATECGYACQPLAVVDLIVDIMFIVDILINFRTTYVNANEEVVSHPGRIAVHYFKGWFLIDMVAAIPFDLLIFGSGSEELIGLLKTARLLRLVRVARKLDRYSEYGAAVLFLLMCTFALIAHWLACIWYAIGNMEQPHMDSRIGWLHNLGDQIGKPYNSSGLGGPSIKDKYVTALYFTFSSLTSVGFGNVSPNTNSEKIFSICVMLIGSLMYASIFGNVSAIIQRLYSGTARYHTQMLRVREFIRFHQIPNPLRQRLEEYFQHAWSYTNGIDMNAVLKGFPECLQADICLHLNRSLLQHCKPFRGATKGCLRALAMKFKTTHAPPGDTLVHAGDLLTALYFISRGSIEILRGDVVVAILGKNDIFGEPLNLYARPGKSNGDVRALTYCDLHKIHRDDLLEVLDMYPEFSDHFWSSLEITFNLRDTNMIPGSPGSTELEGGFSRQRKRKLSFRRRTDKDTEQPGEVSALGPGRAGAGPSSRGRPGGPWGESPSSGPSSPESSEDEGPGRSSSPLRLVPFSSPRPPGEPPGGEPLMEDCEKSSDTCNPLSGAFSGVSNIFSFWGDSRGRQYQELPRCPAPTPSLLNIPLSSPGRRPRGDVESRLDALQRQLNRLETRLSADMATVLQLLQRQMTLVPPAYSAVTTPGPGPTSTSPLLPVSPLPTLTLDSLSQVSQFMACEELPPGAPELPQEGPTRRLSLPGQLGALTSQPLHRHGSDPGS

Chain of Cytochrome P450 3A4 (P08684 whole entry): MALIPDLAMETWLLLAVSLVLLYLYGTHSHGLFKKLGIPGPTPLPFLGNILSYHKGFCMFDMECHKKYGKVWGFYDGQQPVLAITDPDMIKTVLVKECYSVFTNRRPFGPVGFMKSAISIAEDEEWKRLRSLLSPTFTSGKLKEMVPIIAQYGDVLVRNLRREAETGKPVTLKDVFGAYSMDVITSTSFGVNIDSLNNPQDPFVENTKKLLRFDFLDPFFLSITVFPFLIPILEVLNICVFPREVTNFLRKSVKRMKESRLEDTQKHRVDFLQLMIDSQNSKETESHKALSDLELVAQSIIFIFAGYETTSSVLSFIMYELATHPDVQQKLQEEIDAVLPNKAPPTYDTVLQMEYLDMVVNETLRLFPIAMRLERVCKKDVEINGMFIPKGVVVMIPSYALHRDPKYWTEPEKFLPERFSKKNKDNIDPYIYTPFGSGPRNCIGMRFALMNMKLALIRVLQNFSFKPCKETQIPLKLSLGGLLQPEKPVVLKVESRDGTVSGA
Chain of CYP3A4 (P08684 whole entry): as above
Chain of hERG (Q12809 whole entry): as the sequence (Q12809 whole entry) above
Chain of Cytochrome P450 2C19 (P33261 whole entry): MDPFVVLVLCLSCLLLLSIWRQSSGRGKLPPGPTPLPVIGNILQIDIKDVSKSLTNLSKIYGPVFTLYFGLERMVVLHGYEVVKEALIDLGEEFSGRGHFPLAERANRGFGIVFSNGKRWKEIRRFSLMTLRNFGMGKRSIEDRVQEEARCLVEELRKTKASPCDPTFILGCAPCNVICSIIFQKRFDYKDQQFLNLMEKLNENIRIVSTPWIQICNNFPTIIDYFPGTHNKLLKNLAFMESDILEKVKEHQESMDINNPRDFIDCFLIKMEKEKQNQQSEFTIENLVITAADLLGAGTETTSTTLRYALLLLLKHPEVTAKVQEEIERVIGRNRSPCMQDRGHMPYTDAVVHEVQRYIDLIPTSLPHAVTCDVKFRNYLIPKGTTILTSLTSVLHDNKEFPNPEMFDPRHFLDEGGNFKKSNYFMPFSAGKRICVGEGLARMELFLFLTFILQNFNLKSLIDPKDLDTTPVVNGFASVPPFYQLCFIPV
Chain of Cytochrome P450 2D6 (P10635 whole entry): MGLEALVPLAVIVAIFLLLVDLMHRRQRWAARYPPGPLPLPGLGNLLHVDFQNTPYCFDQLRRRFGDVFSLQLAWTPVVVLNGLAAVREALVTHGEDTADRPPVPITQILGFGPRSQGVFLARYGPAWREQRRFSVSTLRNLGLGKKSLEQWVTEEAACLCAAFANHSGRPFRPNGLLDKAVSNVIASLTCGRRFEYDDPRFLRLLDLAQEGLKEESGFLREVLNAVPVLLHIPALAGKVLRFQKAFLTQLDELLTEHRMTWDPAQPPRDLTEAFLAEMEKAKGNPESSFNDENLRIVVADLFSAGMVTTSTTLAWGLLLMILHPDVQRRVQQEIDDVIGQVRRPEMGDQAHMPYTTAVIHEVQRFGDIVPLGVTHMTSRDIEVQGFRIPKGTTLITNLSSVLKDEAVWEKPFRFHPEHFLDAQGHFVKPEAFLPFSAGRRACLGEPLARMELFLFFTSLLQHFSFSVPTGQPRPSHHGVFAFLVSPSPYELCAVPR
Chain of CYP2D6 (P10635 whole entry, canonical isoform): as the sequence (P10635 whole entry) above
Chain of Cytochrome P450 2C9 (P11712 whole entry): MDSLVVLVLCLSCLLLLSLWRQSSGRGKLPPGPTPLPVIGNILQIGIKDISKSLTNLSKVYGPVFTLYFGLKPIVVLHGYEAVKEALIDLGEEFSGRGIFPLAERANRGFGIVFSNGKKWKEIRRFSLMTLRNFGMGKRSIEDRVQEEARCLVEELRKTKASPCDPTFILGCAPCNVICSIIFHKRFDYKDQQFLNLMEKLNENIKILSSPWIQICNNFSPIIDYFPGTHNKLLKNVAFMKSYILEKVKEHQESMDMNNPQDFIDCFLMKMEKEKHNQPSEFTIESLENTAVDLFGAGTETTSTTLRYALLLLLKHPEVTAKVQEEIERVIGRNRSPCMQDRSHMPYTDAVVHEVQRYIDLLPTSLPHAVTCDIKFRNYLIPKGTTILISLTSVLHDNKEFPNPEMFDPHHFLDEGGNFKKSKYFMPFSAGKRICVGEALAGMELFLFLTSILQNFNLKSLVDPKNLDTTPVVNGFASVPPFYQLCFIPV
Chain of CYP2C9 (P11712 whole entry): as above

Cn1ccc(NC(=O)c2ccn(Cc3cccc(C(F)(F)F)c3)n2)n1
IC50 [1]: 2140 nM

Cn1ccc(NC(=O)c2cn(Cc3cccc(C(F)(F)F)c3)cn2)n1
IC50 [1]: 11 nM
Vd [2]: 8.1 L/kg
microsomal CLint [3]: < 8 µL/min/mg
clearance [4]: 463 mL/min/kg

Cn1ccc(NC(=O)c2cn(Cc3ccc(Cl)c(C(F)(F)F)c3)cn2)n1
IC50 [1]: 16 nM

Cn1ccc(NC(=O)c2cn(CC3(CC4CC4)CCC3)cn2)n1
IC50 [1]: 101 nM

Cn1ccc(NC(=O)c2cn(Cc3ccc(Cl)c(C(F)(F)F)c3)nn2)n1
IC50 [1]: 33 nM
Vd [2]: 10.2 L/kg
microsomal CLint [3]: < 8 µL/min/mg
clearance [4]: 641 mL/min/kg

Cc1c(C(=O)N=C(N)N)ncn1Cc1ccc(Cl)cc1
IC50 [1]: 94 nM
IC50 [5]: 217 nM
inhibition at 3 µM [6]: < 1%
IC50 [7]: 68 nM
inhibition at 3 µM [8]: < 1%
Papp [9]: 2.6 ×10⁻⁶ cm/s
microsomal CLint [10]: 74.1 µL/min/mg
inhibition at 3 µM [11]: < 1%
microsomal CLint [3]: 15.5 µL/min/mg
inhibition at 10 µM [12]: 64%
inhibition at 3 µM [13]: < 1%

Cn1ccc(NC(=O)c2cnn(Cc3ccc(Cl)c(C(F)(F)F)c3)c2)n1
IC50 [1]: 63 nM
half-life [14]: 1.3 h
Vd [2]: 0.7 L/kg
microsomal CLint [3]: 25.9 µL/min/mg
bioavailability [15]: 66%
clearance [4]: 30 mL/min/kg

Cn1ccc(NC(=O)c2cn(Cc3cccc(Cl)c3)cn2)n1
IC50 [1]: 57 nM

CC(=O)NCCNC(=O)c1cn(Cc2ccc(F)c(C(F)(F)F)c2)cn1
IC50 [1]: 2750 nM

Cn1cnc(NC(=O)c2cn(Cc3ccc(Cl)c(C(F)(F)F)c3)cn2)n1
IC50 [1]: 63 nM

Cn1ccc(NC(=O)c2ncn(Cc3cccc(C(F)(F)F)c3)n2)n1
IC50 [1]: 113 nM

Cc1c(C(=O)Nc2ccn(C)n2)ncn1Cc1cccc(C(F)(F)F)c1
IC50 [1]: 11.8 nM
Activity [16]: 84%
IC50 [17]: > 30000 nM
Cp(f) [18]: 2035 nM
half-life [14]: 2.3 h
Activity [19]: Non-toxic
IC50 [20]: > 30000 nM
Vd [2]: 4.5 L/kg
Activity [21]: Toxic
IC50 [22]: > 30000 nM
Activity [23]: 85%
Drug uptake [24]: 6491 ng/mL
microsomal CLint [10]: < 18 µL/min/mg
IC50 [25]: > 30000 nM
Activity [26]: 55%
Drug uptake [27]: 56.8 ng/mL
IC50 [28]: > 30000 nM
microsomal CLint [3]: < 8 µL/min/mg
bioavailability [15]: 52%
Drug uptake [29]: 1703 ng/mL
Activity [30]: Dose-dependent effect
Cp(f) [31]: 533.5 nM
Cp(f) [32]: 17.6 nM
IC50 [33]: 28900 nM
clearance [4]: 43 mL/min/kg

Cn1ccc(NC(=O)c2cn(Cc3cccc(OC(F)(F)F)c3)cn2)n1
IC50 [1]: 32 nM
IC50 [5]: 88 nM

Cn1ccc(NC(=O)c2cn(CCc3ccccc3Cl)cn2)n1
IC50 [1]: 126 nM

Cn1ncc(NC(=O)c2cn(Cc3cccc(C(F)(F)F)c3)cn2)n1
IC50 [1]: 25 nM

Source: ChEMBL document CHEMBL1681746, “N-benzylimidazole carboxamides as potent, orally active stearoylCoA desaturase-1 inhibitors” (Bioorg Med Chem Lett, 2011)
